Measured values: ChEMBL document CHEMBL1122354, “Synthesis and antiarrhythmic activity of new [(dialkylamino)alkyl]pyridylacetamides” (1983)
Active and inactive are the calls of the source. No cut-off for these calls is given here.

Experiments:
Canis familiaris [1] = experiment: Antiarrhythmic potential in conscious dogs; value ranges from +50 to +60; assay type: functional, Canis lupus familiaris, Heart
In short: (§1)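 Mongrel dogs with experimental myocardial infarction, conscious, with ventricular tachycardia or runs of VT. Dosed 50 mg/kg orally as solution in distilled water or acacia gum during the acute phase (16–36 h). Positive response means ≥60% suppression of ventricular arrhythmias or induction of sinus rhythm. The duration of effect was recorded in min.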

Canis familiaris [2] = experiment: (§2) Intracardiac conduction in anesthetized dogs, measured as HV; HV being the conduction time in specific intraventricular tissue; assay type: functional, Canis lupus familiaris, Cardiac ventricle; design: concentration or dose not given beside the values
In short: (§3)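 Mongrel dogs under sodium pentobarbital anesthesia. His bundle electrogram recorded via left heart catheterization. His potentials recorded before dosing and 5 and 15 min after each intravenous dose, at different pacing rates. SH (stimulus to His deflection) and HV intervals measured.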

Canis familiaris [3] = experiment: Intracardiac conduction in anesthetized dogs, measured as SH; SH being the atrial His bundle conduction time; value ranges from +30 to +-55; assay type: functional, Canis lupus familiaris, Atrioventricular bundle; in short: as §3
Canis familiaris [4] = experiment: Antiarrhythmic potential in conscious dogs; value ranges from 210-270; assay type: functional, Canis lupus familiaris, Heart; in short: as §1
Canis familiaris [5] = experiment: Antiarrhythmic potential in conscious dogs; Inactive.; assay type: functional, organism-based; settings: Canis lupus familiaris; Heart; in short: as §1
Canis familiaris [6] = experiment: Intracardiac conduction in anesthetized dogs, measured as SH; SH being the atrial His bundle conduction time; assay type: functional, Canis lupus familiaris, Atrioventricular bundle; in short: as §3
Canis familiaris [7] = experiment: as §2; assay type: functional, Canis lupus familiaris, Cardiac ventricle; in short: as §3
Canis familiaris [8] = experiment: Antiarrhythmic potential in conscious dogs; assay type: functional, Canis lupus familiaris, Heart; in short: as §1
Canis familiaris [9] = experiment: Intracardiac conduction in anesthetized dogs, measured as SH; SH being the atrial His bundle conduction time; value ranges from +70 to +120; assay type: functional, Canis lupus familiaris, Atrioventricular bundle; in short: as §3
Canis familiaris [10] = experiment: Intracardiac conduction in anesthetized dogs, measured as HV; HV being the conduction time in specific intraventricular tissue; value ranges from +100 to +210; assay type: functional, Canis lupus familiaris, Cardiac ventricle; in short: as §3
Canis familiaris [11] = experiment: Intracardiac conduction in anesthetized dogs, measured as HV; HV being the conduction time in specific intraventricular tissue; value ranges from +2 to +-50; assay type: functional, Canis lupus familiaris, Cardiac ventricle; in short: as §3
Canis familiaris [12] = experiment: Intracardiac conduction in anesthetized dogs, measured as SH; SH being the atrial His bundle conduction time; value ranges from +10 to +50; assay type: functional, Canis lupus familiaris, Atrioventricular bundle; in short: as §3
Canis familiaris [13] = experiment: Antiarrhythmic potential in conscious dogs; value ranges from +190 to +270; assay type: functional, Canis lupus familiaris, Heart; in short: as §1
Canis familiaris [14] = experiment: Intracardiac conduction in anesthetized dogs, measured as SH; SH being the atrial His bundle conduction time value ranges from +15 to +35; assay type: functional, Canis lupus familiaris, Atrioventricular bundle; in short: as §3
Canis familiaris [15] = experiment: Antiarrhythmic potential in conscious dogs; value ranges from +120 to +380; assay type: functional, Canis lupus familiaris, Heart; in short: as §1
Canis familiaris [16] = experiment: Intracardiac conduction in anesthetized dogs, measured as HV; HV being the conduction time in specific intraventricular tissue value ranges from +20 to +30; assay type: functional, Canis lupus familiaris, Cardiac ventricle; in short: as §3
Canis familiaris [17] = experiment: Antiarrhythmic potential in conscious dogs; value ranges from +155 to +300; assay type: functional, Canis lupus familiaris, Heart; in short: as §1
Canis familiaris [18] = experiment: Antiarrhythmic potential in conscious dogs;Value ranges from +27 to +280; assay type: functional, Canis lupus familiaris, Heart; in short: as §1
Canis familiaris [19] = experiment: Intracardiac conduction in anesthetized dogs, measured as SH; SH being the atrial His bundle conduction time; Value ranges from +20 to +70; assay type: functional, Canis lupus familiaris, Atrioventricular bundle; in short: as §3
Canis familiaris [20] = experiment: Intracardiac conduction in anesthetized dogs, measured as HV; HV being the conduction time in specific intraventricular tissue; Value ranges from 20-33; assay type: functional, Canis lupus familiaris, Cardiac ventricle; in short: as §3
Canis familiaris [21] = experiment: Antiarrhythmic potential in conscious dogs; inactive.; assay type: functional, organism-based; settings: Canis lupus familiaris; Heart; in short: as §1
Canis familiaris [22] = experiment: Antiarrhythmic potential in conscious dogs; value ranges from +20 to +270; assay type: functional, Canis lupus familiaris, Heart; in short: as §1
Canis familiaris [23] = experiment: Intracardiac conduction in anesthetized dogs, measured as HV; HV being the conduction time in specific intraventricular tissue; value ranges from +25 to +30; assay type: functional, Canis lupus familiaris, Cardiac ventricle; in short: as §3
Canis familiaris [24] = experiment: Intracardiac conduction in anesthetized dogs, measured as SH; SH being the atrial His bundle conduction time; value ranges from +15 to +20; assay type: functional, Canis lupus familiaris, Atrioventricular bundle; in short: as §3
Canis familiaris [25] = experiment: Intracardiac conduction in anesthetized dogs, measured as SH; SH being the atrial His bundle conduction time; value ranges from +40 to +100; assay type: functional, Canis lupus familiaris, Atrioventricular bundle; in short: as §3
Canis familiaris [26] = experiment: Intracardiac conduction in anesthetized dogs, measured as HV; HV being the conduction time in specific intraventricular tissue; value ranges from +45 to +100; assay type: functional, Canis lupus familiaris, Cardiac ventricle; in short: as §3
Canis familiaris [27] = experiment: Antiarrhythmic potential in conscious dogs; value ranges from +45 to +360; assay type: functional, Canis lupus familiaris, Heart; in short: as §1
Canis familiaris [28] = experiment: Intracardiac conduction in anesthetized dogs, measured as HV; HV being the conduction time in specific intraventricular tissue; value ranges from +0 to +30; assay type: functional, Canis lupus familiaris, Cardiac ventricle; in short: as §3
Canis familiaris [29] = experiment: Intracardiac conduction in anesthetized dogs, measured as SH; SH being the atrial His bundle conduction time; value ranges from +25 to +30; assay type: functional, Canis lupus familiaris, Atrioventricular bundle; in short: as §3
Canis familiaris [30] = experiment: Antiarrhythmic potential in conscious dogs; value ranges from +165 to +405; assay type: functional, Canis lupus familiaris, Heart; in short: as §1
Canis familiaris [31] = experiment: Antiarrhythmic potential in conscious dogs; the value ranges from +8 to +-240; assay type: functional, Canis lupus familiaris, Heart; in short: as §1
Canis familiaris [32] = experiment: Intracardiac conduction in anesthetized dogs, measured as SH; SH being the atrial His bundle conduction time; value ranges from +4 to +-85; assay type: functional, Canis lupus familiaris, Atrioventricular bundle; in short: as §3
Canis familiaris [33] = experiment: Antiarrhythmic potential in conscious dogs; the value ranges from +30 to +60; assay type: functional, Canis lupus familiaris, Heart
Canis familiaris [34] = experiment: Antiarrhythmic potential in conscious dogs; value ranges from +80 to +360; assay type: functional, Canis lupus familiaris, Heart; in short: as §1
Canis familiaris [35] = experiment: Intracardiac conduction in anesthetized dogs, measured as SH; SH being the atrial His bundle conduction time; Value ranges from +8 to +100; assay type: functional, Canis lupus familiaris, Atrioventricular bundle; in short: as §3
Canis familiaris [36] = experiment: Intracardiac conduction in anesthetized dogs, measured as HV; HV being the conduction time in specific intraventricular tissue; value ranges from + 60 to+135; assay type: functional, Canis lupus familiaris, Cardiac ventricle; in short: as §3
Canis familiaris [37] = experiment: Antiarrhythmic potential in conscious dogs; was tested and found that after 90 min the dogs died.; assay type: functional, Canis lupus familiaris, Heart
Canis familiaris [38] = experiment: Intracardiac conduction in anesthetized dogs, measured as SH; SH being the atrial His bundle conduction time; Value ranges from +0 to +10; assay type: functional, Canis lupus familiaris, Atrioventricular bundle; in short: as §3
Canis familiaris [39] = experiment: Intracardiac conduction in anesthetized dogs, measured as HV; HV being the conduction time in specific intraventricular tissue; value ranges from 35-80; assay type: functional, Canis lupus familiaris, Cardiac ventricle; in short: as §3
Canis familiaris [40] = experiment: Intracardiac conduction in anesthetized dogs, measured as SH; SH being the atrial His bundle conduction time; value ranges from +50 to +85; assay type: functional, Canis lupus familiaris, Atrioventricular bundle; in short: as §3
Canis familiaris [41] = experiment: Antiarrhythmic potential in conscious dogs was calculated and found that after 60 minutes the dogs died.; assay type: functional, Canis lupus familiaris, Heart

Compound: C=C[C@H]1CN2CC[C@H]1C[C@@H]2[C@@H](O)c1ccnc2ccc(OC)cc12 [QUINIDINE]
- Actual duraction (Canis familiaris [1]): 60 min

Compound: CC(C)N(CCC(C(N)=O)(c1ccccn1)C1CCCCC1)C(C)C (stereo unspecified)
- Variation/Control (Canis familiaris [2]): 40%
- Variation/Control (Canis familiaris [3]): 55%
- Actual duraction (Canis familiaris [4]): 270 min

Compound: CCCN(CCC)CCC(CC(C)C)(C(N)=O)c1ccccn1 (stereo unspecified)
- Variation/Control (Canis familiaris [2]): 0%
- Actual duraction (Canis familiaris [5]): inactive
- Variation/Control (Canis familiaris [6]): 20%

Compound: CC(C)CC(CCCN(C(C)C)C(C)C)(C(N)=O)c1ccccn1 (stereo unspecified)
- Variation/Control (Canis familiaris [7]): 0%
- Actual duraction (Canis familiaris [8]): 30 min
- Variation/Control (Canis familiaris [6]): 15%

Compound: CCCCCC(CCN(C(C)C)C(C)C)(C(N)=O)c1ccccn1 (stereo unspecified)
- Actual duraction (Canis familiaris [8]): 180 min
- Variation/Control (Canis familiaris [9]): 120%
- Variation/Control (Canis familiaris [10]): 210%

Compound: CC(C)CCC(CCN(C(C)C)C(C)C)(C(N)=O)c1ccccn1 (stereo unspecified)
- Variation/Control (Canis familiaris [11]): 50%
- Variation/Control (Canis familiaris [12]): 50%
- Actual duraction (Canis familiaris [13]): 270 min

Compound: CC(C)CC(CCN(C(C)C)C(C)C)(C(N)=O)c1ccccn1 (stereo unspecified) [PENTISOMIDE]
- Variation/Control (Canis familiaris [14]): 35%
- Actual duraction (Canis familiaris [15]): 380 min
- Variation/Control (Canis familiaris [16]): 30%

Compound: CCC(CCN(C(C)C)C(C)C)(C(N)=O)c1ccccn1 (stereo unspecified)
- Variation/Control (Canis familiaris [2]): 0%
- Actual duraction (Canis familiaris [17]): 300 min
- Variation/Control (Canis familiaris [6]): 20%

Compound: CCC(CC)C(CCN(C(C)C)C(C)C)(C(N)=O)c1ccccn1 (stereo unspecified)
- Actual duraction (Canis familiaris [18]): 280 min
- Variation/Control (Canis familiaris [19]): 70%
- Variation/Control (Canis familiaris [20]): 33%

Compound: CCCC(CCN(C(C)C)C(C)C)(C(N)=O)c1ccccn1 (stereo unspecified)
- Variation/Control (Canis familiaris [7]): 0%
- Actual duraction (Canis familiaris [8]): 35 min
- Variation/Control (Canis familiaris [6]): 15%

Compound: CC(C)N(CCC(C(N)=O)c1ccccn1)C(C)C (stereo unspecified)
- Variation/Control (Canis familiaris [2]): 0%
- Actual duraction (Canis familiaris [21]): inactive
- Variation/Control (Canis familiaris [6]): 0%

Compound: CCC(C)C(CCN(C(C)C)C(C)C)(C(N)=O)c1ccccn1 (stereo unspecified)
- Variation/Control (Canis familiaris [2]): 30%
- Actual duraction (Canis familiaris [8]): 240 min
- Variation/Control (Canis familiaris [6]): 0%

Compound: CC(C)CC(CCN1C(C)CCCC1C)(C(N)=O)c1ccccn1 (stereo unspecified)
- Actual duraction (Canis familiaris [22]): 270 min
- Variation/Control (Canis familiaris [23]): 30%
- Variation/Control (Canis familiaris [24]): 20%

Compound: CC(C)N(CCC(CC1CCCCC1)(C(N)=O)c1ccccn1)C(C)C (stereo unspecified)
- Variation/Control (Canis familiaris [25]): 100%
- Variation/Control (Canis familiaris [26]): 100%
- Actual duraction (Canis familiaris [27]): 360 min

Compound: CC(C)N(CCC(CC(C)(C)C)(C(N)=O)c1ccccn1)C(C)C (stereo unspecified)
- Variation/Control (Canis familiaris [28]): 30%
- Variation/Control (Canis familiaris [29]): 30%
- Actual duraction (Canis familiaris [30]): 405 min

Compound: CC(C)CC(CCN(C(C)C)C(C)C)(C(N)=O)c1ccncc1 (stereo unspecified)
- Variation/Control (Canis familiaris [2]): 45%
- Actual duraction (Canis familiaris [31]): 240 min
- Variation/Control (Canis familiaris [6]): 110%

Compound: CC(C)CC(CCN(C(C)C)C1CCCCC1)(C(N)=O)c1ccccn1 (stereo unspecified)
- Variation/Control (Canis familiaris [2]): 50%
- Actual duraction (Canis familiaris [8]): 300 min
- Variation/Control (Canis familiaris [32]): 85%

Compound: CC(C)CC(CCN(C(C)C)C(C)C)(C(N)=O)c1cccnc1 (stereo unspecified)
- Variation/Control (Canis familiaris [7]): 25%
- Actual duraction (Canis familiaris [8]): 45 min
- Variation/Control (Canis familiaris [6]): 20%

Compound: CC(C)N(CCC(C(N)=O)(c1ccccc1)c1ccccn1)C(C)C (stereo unspecified) [DISOPYRAMIDE]
- Actual duraction (Canis familiaris [33]): 60 min

Compound: CC(C)N(CCC(C(N)=O)(c1ccccn1)C(C)C)C(C)C (stereo unspecified)
- Variation/Control (Canis familiaris [2]): 0%
- Actual duraction (Canis familiaris [34]): 360 min
- Variation/Control (Canis familiaris [6]): 10%

Compound: CCN(CC)CCC(CC(C)C)(C(N)=O)c1ccccn1 (stereo unspecified)
- Variation/Control (Canis familiaris [2]): 0%
- Actual duraction (Canis familiaris [21]): inactive
- Variation/Control (Canis familiaris [6]): 15%

Compound: CCC(C)N(CCC(CC(C)C)(C(N)=O)c1ccccn1)C(C)CC (stereo unspecified)
- Variation/Control (Canis familiaris [35]): 100%
- Variation/Control (Canis familiaris [36]): 135%
- Actual duraction (Canis familiaris [37]): 90 min

Compound: CC(C)CC(CCN1CCOCC1)(C(N)=O)c1ccccn1 (stereo unspecified)
- Variation/Control (Canis familiaris [7]): 0%
- Variation/Control (Canis familiaris [38]): 10%
- Actual duraction (Canis familiaris [21]): inactive

Compound: CC(C)N(CCC(Cc1ccccc1)(C(N)=O)c1ccccn1)C(C)C (stereo unspecified)
- Variation/Control (Canis familiaris [39]): 80%
- Variation/Control (Canis familiaris [40]): 85%
- Actual duraction (Canis familiaris [21]): inactive

Compound: CC(C)CC(CCN(C1CCCCC1)C1CCCCC1)(C(N)=O)c1ccccn1 (stereo unspecified)
- Variation/Control (Canis familiaris [2]): 75%
- Actual duraction (Canis familiaris [41]): 60 min
- Variation/Control (Canis familiaris [6]): 45%
